The source of these data is ChEMBL document CHEMBL2010692, “Inhibitory effect of novel S,N-bisphosphonates on some carcinoma cell lines, osteoarthritis, and chronic inflammation” (Eur J Med Chem, 2012).

Some results are limits rather than exact numbers.

Data set [1] has as its system Mus musculus. Description: Antiinflammatory activity in methylated bovine serum albumin sensitized delayed-type hypersensitivity granuloma mouse model assessed as reduction of granuloma dry weight at 25 mg/kg, sc qd for 9 days. The following applies: 216 h, route subcutaneous. The data set is classed as functional. A digest of the protocol:
(§1)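 Groups of 10 female mice (25 g) were sensitized sc over the inguinal lymph node with mBSA emulsion in saline, Freund's incomplete adjuvant and dextran. Three weeks later, two 6-mm hydroxyapatite discs soaked in mBSA (30 mg/mL saline) were implanted sc in the dorsum. Compounds at pH 7.4 were given sc into the scruff at 0.1 mL/10 g, daily from implantation to day 9. Granuloma wet and dry weights were recorded as % inhibition.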

The subject of data set [2] is Mus musculus. Description: Antiinflammatory activity in methylated bovine serum albumin sensitized delayed-type hypersensitivity granuloma mouse model assessed as reduction of granuloma dry weight at 100 mg/kg, sc qd for 9 days. In kind it is functional. Particulars: 216 h, route subcutaneous. Put shortly: as §1
In data set [3] the test system is Mus musculus. Description: Antiinflammatory activity in methylated bovine serum albumin sensitized delayed-type hypersensitivity granuloma mouse model assessed as reduction of granuloma wet weight at 100 mg/kg, sc qd for 9 days. Particulars: 216 h, route subcutaneous. The data set is classed as functional. A digest of the protocol: as §1
The test system of data set [4] is Rattus norvegicus. Description: Antiarthritic activity in complete Freund's adjuvant-induced rat arthritis model assessed as reduction of paw volume in non-injected paw at 20 mg/kg, sc qd for 28 days. In kind it is functional. Particulars: 672 h, route subcutaneous. A digest of the protocol: (§2)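 Rat adjuvant-induced polyarthritis. Compounds were dissolved or suspended in sterile saline, sonicated as needed, brought to pH 7.0 with NaOH, and kept as frozen aliquots, fresh each dosing day. Dosing was sc once daily for 28 days, by body weight. The arthritic control group got vehicle sc. Injected and noninjected hindpaw volumes were measured on day 28 by mercury displacement plethysmography and expressed as % inhibition.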

In the next data set the test system is MCF7. Description: Cytotoxicity against human MCF7 cells after 48 hrs by SRB assay. In kind it is functional, cell-based. The following applies: MCF7, 48 h. Put shortly:
(§3)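 Cells were seeded at 10^4 per well and allowed to attach for 24 h. They were then exposed to four compound concentrations (5, 12.5, 25, 50), each in triplicate wells, for 48 h at 37 °C in 5% CO2. Cells were fixed and stained with sulforhodamine B, washed with acetic acid, and bound dye was recovered in Tris-EDTA pH 7.4 and read on a plate reader. IC50 was taken from survival curves using the triplicate means.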

In data set [5] the test system is Rattus norvegicus. In words: Antiarthritic activity in complete Freund's adjuvant-induced rat arthritis model assessed as reduction of paw volume in non-injected paw at 50 mg/kg, sc qd for 28 days. In kind it is functional. Particulars: 672 h, route subcutaneous. A digest of the protocol:
as §2

Data set [6] relates to Mus musculus. In words: Antiinflammatory activity in methylated bovine serum albumin sensitized delayed-type hypersensitivity granuloma mouse model assessed as reduction of granuloma dry weight at 60 mg/kg, sc qd for 9 days. The following applies: 216 h, route subcutaneous. In kind it is functional. A digest of the protocol: as §1
Data set [7] relates to Mus musculus. In words: Toxicity in albino mouse assessed as mortality at 500 to 1000 mg/kg, […] after 24 hrs. In kind it is organism-based. Details: dose 500-1000 mg/kg. The following applies: in vivo. A digest of the protocol:
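Albino mice (20-25 g) were split into 6 groups of 8. Compounds were given at 500, 750 and 1000 mg/kg; controls received buffer only. Toxic symptoms, mortality and postmortem findings were recorded 24 h after administration. LD50 was calculated by the Dm − Σ(z×d)/n formula.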

Data set [8] concerns Mus musculus. Description: Antiinflammatory activity in methylated bovine serum albumin sensitized delayed-type hypersensitivity granuloma mouse model assessed as reduction of granuloma wet weight at 60 mg/kg, sc qd for 9 days. In kind it is functional. The following applies: 216 h, route subcutaneous. Put shortly: as §1
In data set [9] the test system is Mus musculus. In words: Toxicity in albino mouse assessed as toxic symptoms at 500 to 1000 mg/kg, ip after 24 hrs. Particulars: in vivo.
Another data set has as its system HepG2. In words: Cytotoxicity against human HepG2 cells after 48 hrs by SRB assay. The following applies: HepG2, 48 h. In kind it is functional, cell-based. A digest of the protocol:
as §3
For orientation: The SRB assay estimates cell density from bound dye.

The subject of data set [10] is Mus musculus. In words: Antiinflammatory activity in methylated bovine serum albumin sensitized delayed-type hypersensitivity granuloma mouse model assessed as reduction of granuloma wet weight at 25 mg/kg, sc qd for 9 days. The data set is classed as functional. Particulars: 216 h, route subcutaneous. Put shortly:
as §1

The subject of another data set is HCT-116. In words: Cytotoxicity against human HCT116 cells after 48 hrs by SRB assay. In kind it is functional, cell-based. The following applies: HCT-116, 48 h. A digest of the protocol: as §3
Data set [11] has as its system Rattus norvegicus. Description: Antiarthritic activity in complete Freund's adjuvant-induced rat arthritis model assessed as reduction of paw volume in injected paw at 30 mg/kg, sc qd for 28 days. In kind it is functional. The following applies: 672 h, route subcutaneous. Put shortly:
as §2

Data set [12] deals with Rattus norvegicus. In words: Antiarthritic activity in complete Freund's adjuvant-induced rat arthritis model assessed as reduction of paw volume in injected paw at 10 mg/kg, sc qd for 28 days. The data set is classed as functional. Particulars: 672 h, route subcutaneous. Put shortly:
as §2

For data set [13], the system named is Rattus norvegicus. Description: Antiarthritic activity in complete Freund's adjuvant-induced rat arthritis model assessed as reduction of paw volume in non-injected paw at 30 mg/kg, sc qd for 28 days. In kind it is functional. Particulars: 672 h, route subcutaneous. Put shortly: as §2
In data set [14] the test system is Rattus norvegicus. In words: Antiarthritic activity in complete Freund's adjuvant-induced rat arthritis model assessed as reduction of paw volume in injected paw at 50 mg/kg, sc qd for 28 days. The following applies: 672 h, route subcutaneous. In kind it is functional. A digest of the protocol: as §2
Data set [15] relates to Rattus norvegicus. Description: Antiarthritic activity in complete Freund's adjuvant-induced rat arthritis model assessed as reduction of paw volume in non-injected paw at 10 mg/kg, sc qd for 28 days. In kind it is functional. The following applies: 672 h, route subcutaneous. Put shortly: as §2
In data set [16] the test system is Rattus norvegicus. Description: Antiarthritic activity in complete Freund's adjuvant-induced rat arthritis model assessed as reduction of paw volume in injected paw at 20 mg/kg, sc qd for 28 days. The data set is classed as functional. The following applies: 672 h, route subcutaneous. A digest of the protocol: as §2
A further data set relates to HeLa. Description: Cytotoxicity against human HeLa cells after 48 hrs by SRB assay. In kind it is functional, cell-based. A digest of the protocol: as §3

Consider `CCOP(=O)(OCC)C1(P(=O)(OCC)OCC)C(=S)c2ccccc2N1C`, for which the figures for the inhibition in vivo at 25 mg/kg in the data set on Mus musculus [1] and with Mus musculus [10] were 36% and 33%, respectively. Moreover, the inhibition in vivo (commonly how much of the control response was suppressed) at 100 mg/kg in the data set with Mus musculus [2] came out at 48%; in the data set with Mus musculus [3], 38%. The inhibition in vivo at 20 mg/kg in the data set on Rattus norvegicus [4] turned out to be 55%; in the data set with Rattus norvegicus [16] it was 23%. For the same molecule, the half-inhibitory concentration (IC50) (in general, the concentration needed to halve the response being measured) turned out to be 16.5 µM with MCF7, 14.7 µM in the data set on HepG2, 8.27 µM with HCT-116 and 15.2 µM in the data set on HeLa. The inhibition in vivo at 50 mg/kg came out at 68% in the data set with Rattus norvegicus [5] and 30% in the data set with Rattus norvegicus [14]. Also, the inhibition in vivo at 60 mg/kg with Mus musculus [6] and in the data set with Mus musculus [8] was 45% in each case. The Activity result in the data set on Mus musculus [7] and in the data set with Mus musculus [9] was “Non-toxic” each time. Besides, the results for the inhibition in vivo at 30 mg/kg with Rattus norvegicus [11] and with Rattus norvegicus [13] were 32% and 70%, respectively. In addition, the inhibition in vivo at 10 mg/kg is 15% in the data set with Rattus norvegicus [12] and 45% in the data set with Rattus norvegicus [15].
For the molecule `CCOP(=O)(OCC)C1(P(=O)(OCC)OCC)N=C(c2ccc(C)cc2)c2ccccc2C1=S`, the half-inhibitory concentration (IC50) in the data set with MCF7 came to 30.4 µM; in the data set with HepG2, 25.2 µM; with HCT-116, 18.3 µM; in the data set with HeLa, 26.7 µM.
With `CCOP(=O)(OCC)C1(P(=O)(OCC)OCC)C(=S)c2ccccc2N=C1c1ccccc1`, the inhibition in vivo at 25 mg/kg with Mus musculus [1] is 22%; in the data set with Mus musculus [10] it was 13%. For the same molecule, the inhibition in vivo at 100 mg/kg was found to be 48% with Mus musculus [2] and 43% in the data set with Mus musculus [3]. Also, the inhibition in vivo at 20 mg/kg with Rattus norvegicus [4] came out at 60%; in the data set with Rattus norvegicus [16], 12%. For the same molecule, the half-inhibitory concentration (IC50) with MCF7 came out at 15.6 µM; with HepG2, 20.4 µM; in the data set on HCT-116, 22.8 µM; with HeLa, 27.1 µM. The inhibition in vivo at 50 mg/kg was found to be 70% with Rattus norvegicus [5] and 28% with Rattus norvegicus [14]. Also, the values for the inhibition in vivo at 60 mg/kg in the data set with Mus musculus [6] and in the data set on Mus musculus [8] were 32% and 35%, respectively. Further, the values for the inhibition in vivo at 30 mg/kg in the data set with Rattus norvegicus [11] and in the data set on Rattus norvegicus [13] were 30% and 68%, respectively. In addition, the values for the inhibition in vivo at 10 mg/kg with Rattus norvegicus [12] and with Rattus norvegicus [15] were under 5% and 40%, respectively.
